The source of these data is ChEMBL document CHEMBL1909596, “Synthesis and evaluation of chromenyl barbiturates and thiobarbiturates as potential antitubercular agents” (Bioorg Med Chem Lett, 2011).

Values after ≈ are worked out from the molar mass of the structure shown.

The subject of data set [1] is Mycobacterium tuberculosis. As to the kind of experiment: Antimycobacterial activity against Mycobacterium tuberculosis H37Rv ATCC 27294 by microplate alamar blue assay. Type of data set: functional, organism-based. The gist of the method: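 Strain grown in BACTEC 12B medium, broth microdilution with Alamar Blue read-out (TAACF protocol). Primary screen at 6.25 µg/mL; compounds reaching ≥90% growth inhibition retested in 10 twofold dilutions, typically from 100. MIC taken as the lowest concentration giving 90% fluorescence reduction relative to controls. Fluorescent compounds tested in BACTEC 460 radiometric system instead. Rifampin control.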

A short description of data set [2]: Cytotoxicity against african green monkey Vero cells after 72 hrs by celltiter-glo luminescent cell viability assay. Type of data set: cell-based. Conditions: chlorocebus sabaeus. The gist of the method: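 VERO cells exposed to compounds for 72 h. Viability read from ATP content by luminescence. CC50 derived by curve fitting of dose–response curves.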
The nature of data set [3]: Selectivity index, ratio of CC50 african green monkey Vero cells to IC90 for Mycobacterium tuberculosis H37Rv ATCC 27294. Type of data set: toxicity, cell-based. In a few lines: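 SI calculated as VERO CC50 (72 h luminescent ATP viability assay, curve-fitted) divided by the MABA MIC (90% fluorescence reduction endpoint) for H37Rv.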

In the case of `Cc1cc(=O)oc2cc3occ(C=C4C(=O)NC(=S)NC4=O)c(=O)c3cc12`, in data set [1], the IC50 was > 100 mg/L and the IC90 is > 100 mg/L.
Turning to `Cc1cc(=O)oc2cc3occ(C=C4C(=O)NC(=O)NC4=O)c(=O)c3cc12`, in data set [1], the IC50 was > 100 mg/L and the IC90 is > 100 mg/L.
Take `Cc1cc(=O)oc2c(C)c3occ(C=C4C(=O)NC(=O)NC4=O)c(=O)c3cc12`: in data set [1], the half-inhibitory concentration (IC50) worked out at 4.71 mg/L (≈ 12.4 µM) and it took 5.9 mg/L (≈ 15.5 µM) to reach the 90% level (IC90). The same compound displayed a cytotoxic concentration (CC50) at 72 h in data set [2] of 14.3 mg/L (≈ 37.5 µM). Also, the selectivity ratio in data set [3] came out at 2.41.
As to `Cc1c(C(=O)c2ccc(Cl)cc2)oc2cc3occ(C=C4C(=O)NC(=S)NC4=O)c(=O)c3cc12`, in data set [1], the IC50 was 42 mg/L (≈ 85.3 µM) and the 90% effect concentration (IC90) turned out to be 63.8 mg/L (≈ 129 µM).
The corresponding values for `Cc1c(C(=O)c2ccc(Br)cc2)oc2cc3occ(C=C4C(=O)NC(=O)NC4=O)c(=O)c3cc12` are 38.5 mg/L (≈ 73.9 µM) and 55.4 mg/L (≈ 106 µM).
The corresponding values for `Cc1c(C(=O)c2ccccc2)oc2cc3occ(C=C4C(=O)NC(=S)NC4=O)c(=O)c3cc12` are > 100 mg/L and > 100 mg/L.
For the compound `NC(=O)c1cnccn1` [PYRAZINAMIDE], in data set [1], the concentration for an effect of 90% (IC90) was > 20 mg/L.
As to `COc1ccc(C(=O)c2oc3cc4occ(C=C5C(=O)NC(=O)NC5=O)c(=O)c4cc3c2C)cc1`, in data set [1], the IC50 was > 100 mg/L and the concentration for an effect of 90% (IC90) is > 100 mg/L.
Regarding `Cc1c(C(=O)c2ccc(Cl)cc2)oc2cc3occ(C=C4C(=O)NC(=O)NC4=O)c(=O)c3cc12`, in data set [1], half-maximal inhibition (IC50) was put at 65.1 mg/L (≈ 136 µM) and the IC90 stood at 93 mg/L (≈ 195 µM).
In data set [1], `Cc1ccc(C(=O)c2oc3cc4occ(C=C5C(=O)NC(=O)NC5=O)c(=O)c4cc3c2C)cc1` came in with an IC50 of 55.2 mg/L (≈ 121 µM) and a 90% effect concentration (IC90) of 84.7 mg/L (≈ 186 µM).
On the same counts, the results for `Cc1c(C(=O)c2ccc(-c3ccccc3)cc2)oc2cc3occ(C=C4C(=O)NC(=O)NC4=O)c(=O)c3cc12` are > 100 mg/L and > 100 mg/L.
The corresponding values for `COc1ccc(C(=O)c2oc3cc4occ(C=C5C(=O)NC(=S)NC5=O)c(=O)c4cc3c2C)cc1` are > 100 mg/L and > 100 mg/L.
